PGE2 EP2 inh: blocks the human prostaglandin E2 receptor EP2; P43116; C6 glioma cells expressing human EP2, cAMP TR-FRET; cells stimulated with saturating PGE2; inhibition, % at 25 µM; 260,000 tested, 0.52% active;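 active = percent inhibition above 40 after rounding to a whole number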;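 note: rat C6 glioma host cells with rolipram phosphodiesterase inhibitor present; the protocol text gives 20 µM as final concentration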
Target sequence (P43116 whole entry, looked up): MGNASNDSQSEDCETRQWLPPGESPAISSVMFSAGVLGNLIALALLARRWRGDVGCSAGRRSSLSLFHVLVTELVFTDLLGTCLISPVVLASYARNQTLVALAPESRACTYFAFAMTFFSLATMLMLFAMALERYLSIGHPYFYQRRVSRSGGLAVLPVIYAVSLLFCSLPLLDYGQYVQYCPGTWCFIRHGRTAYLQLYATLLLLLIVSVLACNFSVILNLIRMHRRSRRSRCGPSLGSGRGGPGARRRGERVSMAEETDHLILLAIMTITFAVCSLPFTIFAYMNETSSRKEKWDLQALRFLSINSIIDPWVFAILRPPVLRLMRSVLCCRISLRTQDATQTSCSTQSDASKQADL
OX1R antag-1: blocks the human orexin 1 receptor. 330,000 tested, 1.8% active. inhibition, % at 6.6 µM. AID 485270. OX1R-expressing cells, FRET antagonist read-out; in the data active = inhibition mostly above about 38%, no sharp cut-off; inactive = mostly below about 40%
OX1R antag-2: human HCRTR1 antagonism | O43613 | CHO/OX1R cells, Fluo-8 calcium fluorescence, orexin A | inhibition, % at 5 µM | 330,000 tested, 0.43% active | AID 434989;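 active = inhibition above its plate's threshold, mean inhibition of all tested compounds on the plate plus 3 SD, cut at about 37% in these data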
EP2 mod: EP2 receptor (human) modulation. EP2-expressing cells, cAMP HTRF FRET, PGE2 co-stimulation. induction, % at 25 µM. 260,000 tested, 0.83% active;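 active = compounds whose cAMP rise, as percent of the full-agonist control response, exceeds 60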;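 note: rat C6 glioma line stably carrying human EP2 under a CMV promoter; the protocol text gives 20 µM as final concentration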
GPR7 antagonist: blocks human GPR7 receptor signaling | AID 1861 | 290,000 tested, 1.1% active | GPR7-expressing cells, fluorescence antagonist assay | P48145 | inhibition, % at 4.4 µM; in the data active = inhibition above about 16%, passing the limit was not always enough;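 note: cells stimulated with the agonist NPW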
CHO parental Ca: counter-screen for OX1R antagonists: effect in parental CHO cells; inhibition, % at 5.6 µM; parental CHO-K1, ATP-induced calcium, Fluo-8 fluorescence; 330,000 tested, 0.63% active;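 active = inhibition above that plate's mean sample inhibition plus 3 SD, cut at about 26% in these data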
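Material: Parental CHO cells | Reagent: ATP | Compound dosing: Single nominal dose of 5.6 µM per compound | Detection: Intracellular calcium via Fluo-8 no-wash fluorescent dye | Read-out: % inhibition of ATP-induced calcium mobilization | Benchmarks: Low control ATP plus DMSO, high control DMSO only | Replicates: Singlicate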
Hits are given with their value; - = inactive; . = no result shown; ! = not confirmed by another sample. An excerpt weighted towards active compounds, which were near 3.7% of everything screened.

SMILES	PGE2 EP2 inh	OX1R antag-1	OX1R antag-2	EP2 mod	GPR7 antagonist	CHO parental Ca
CCC(=O)Nc1cc(NC(=O)CSc2nc3cc(C)c(C)cc3cc2CC)ccc1C	-	.	.	-	.	.
O=C1C2C3C=CC(C3)C2C(=O)N1c1nc2ccccc2s1 (stereo unspecified)	-	-	-	-	-	-
CCN(CC)C(=O)CC(c1ccc(F)cc1)c1ccco1 (stereo unspecified)	-	-	-	-	-	-
CCc1cc2c(=O)n(Cc3ccco3)c(SCC(=O)N3CCCc4ccccc43)nc2s1	-	-	-	-	-	-
O=C(CNS(=O)(=O)c1ccc2ccccc2c1)OCc1nnc(-c2ccccc2)o1	41	-	-	-	-	-
CCC(=O)Nc1ccc2c(c1)Cc1cc(NC(=O)CC)ccc1-2	.	.	.	.	-	.
O=C(O)C1CCN(S(=O)(=O)c2ccc(Oc3ccccc3)cc2)CC1	-	-	-	-	-	-
N=C(N)SCCc1ccncc1	48	.	.	-	.	.
Cn1cc([N+](=O)[O-])c(C(=O)Nc2nccs2)n1	-	-	-	-	-	-
N=c1c(C(=O)NC2CCCC2)cc2c(=O)n3ccccc3nc2n1CC1CCCO1 (stereo unspecified)	.	50	-	.	-	-
COc1cc(OC)cc(-c2nc3cc(C)ccc3o2)c1	-	42	-	-	-	-
Cc1ccccc1C(=O)N1CCc2ccccc2C1	-	-	-	-	-	-
CNc1c([N+](=O)[O-])cnn1-c1ccc(Cl)cc1Cl	-	-	-	-	-	-
CC(=O)C1=C(C)NC(SCC(N)=O)=C(C#N)C1C (stereo unspecified)	-	-	-	-	-	-
Clc1ccc(N2CCCCCC2)nn1	-	-	-	-	-	-
O=S1(=O)N=C(N(CCO)/N=C/c2ccc(Cl)cc2)c2ccccc21	.	-	-	.	-	-
COc1cc(CNCCO)cc(Cl)c1OCc1ccc(Cl)cc1Cl	-	-	-	-	58	-
Cc1cc(N2CCN(C(=O)c3cccs3)CC2)c(F)cc1[N+](=O)[O-]	.	-	-	.	-	52
Cc1noc(C)c1COc1ccc(CC(=O)NCc2ccccc2)cc1	-	-	-	-	17.9	-
O=c1[nH]cnc2cc(-c3ccc(Br)cc3)sc12	.	-	-	.	-	-
CC(C)(C)OC(=O)C[C@@H]1C/C=C\C[C@H](CC(=O)N(CCO)Cc2ccccc2)C(=O)NC[C@@H](c2ccccc2)OC1=O	.	54	-	.	.	-
CCC(C)n1c(=N)c(C#N)cc2c(=O)n3ccccc3nc21 (stereo unspecified)	-	-	-	-	-	-
CCc1cc2ccc(OC)cc2nc1SCC(=O)NNC(=O)c1ccc(OC)cc1	-	.	.	62	.	.
NC(=O)COC(=O)c1ccc(Cl)c(S(=O)(=O)N2CCCCCC2)c1	-	-	-	-	-	-
O=C(OCC(=O)N1CCN(C(=O)c2ccco2)CC1)c1cc(F)c(F)cc1Cl	.	-	-	.	.	-
SMILES	PGE2 EP2 inh	OX1R antag-1	OX1R antag-2	EP2 mod	GPR7 antagonist	CHO parental Ca
O=C(CSc1nc2[nH]ncc2c(=O)[nH]1)Nc1cccc([N+](=O)[O-])c1	.	-	-	.	.	-
Cc1ccc(NC(=O)c2c(C(F)(F)F)nn(C)c2SCc2cccc(C(F)(F)F)c2)cc1C	-	-	-	-	-	67.4
COc1ccc(C(=O)c2cc([N+](=O)[O-])ccc2N2CCN(C)CC2)cc1	-	-	-	-	34	-
COc1ccccc1OCC(O)Cn1c(=N)n(CCN2CCOCC2)c2ccccc21 (stereo unspecified)	-	.	.	-	.	.
COc1ccc(-c2csc(NC(=O)C3CC(=O)N(Cc4ccccc4)C3)n2)cc1OC (stereo unspecified)	.	-	-	.	-	-
CCOc1cc(C2C(C#N)=C(N)Oc3n[nH]c(C)c32)c(C)cc1OC (stereo unspecified)	-	.	.	-	.	.
O=C(CSc1ccccc1)N1CCc2ccccc21	-	-	-	-	-	-
Cc1cccc(-n2c(=O)c(C#N)cc3c(=O)n4ccccc4nc32)c1	-	60	-	-	-	-
Nc1nc(Cl)cc(Oc2ccccc2F)n1	-	-	-	-	-	-
CN1CCN(CCCN2c3ccccc3Sc3ccc(C(F)(F)F)cc32)CC1	41!	-	-	-	-	-
COc1ccc(C(=O)CSC2=NS(=O)(=O)c3cc(Cl)ccc3N2)cc1	.	61.9	-	.	.	-
Cc1[nH]cnc1C(=O)N/N=C/c1ccc([N+](=O)[O-])s1	.	71	-	.	-	-

Screening data deposited in PubChem by several laboratories.
